Structures are written as SMILES.

Consider 14 molecules from ChEMBL document CHEMBL3864128, “Syntheses of new 3-thiazolyl coumarin derivatives, in vitro α-glucosidase inhibitory activity, and molecular modeling studies” (Eur J Med Chem, 2016).

This experiment is described as follows: Inhibition of alpha-glucosidase (unknown origin) using PNP glycoside as substrate preincubated for 30 mins followed by substrate addition after 60 mins by spectrophotometric analysis. Further details: species or system Homo sapiens. The essentials: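 Enzyme activity run in 50 mM phosphate buffer, pH 6.8, containing 5% v/v DMSO. Inhibitors pre-incubated with enzyme 30 min at 37 °C, then PNP glycoside substrate added and reaction run 60 min at 37 °C. Absorbance read at 400 nm. Triplicate runs at five concentrations spanning the IC50 estimated in a first round; means adopted.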
What is called IC50 is the concentration needed to halve the response being measured. Lower therefore signals higher potency. For `COc1ccc(/N=c2\scc(-c3cc4ccccc4oc3=O)n2NC(=O)c2ccccc2OC)cc1`, the midpoint of inhibition, the IC50, lay at 16.2 µM.
For `COc1ccc(C(=O)Nn2c(-c3cc4ccccc4oc3=O)cs/c2=N\c2ccc(Cl)c(Cl)c2)c(OC)c1` the value was 2.5 µM.
For `COc1cc(OC)cc(C(=O)Nn2c(-c3cc4ccccc4oc3=O)cs/c2=N\c2cccc(Br)c2)c1` the value was 9.19 µM; for `COc1ccc(/N=c2\scc(-c3cc4ccccc4oc3=O)n2NC(=O)c2ccc(C(C)(C)C)cc2)cc1`, 1.4 µM.
To `CC(C)(C)c1ccc(C(=O)Nn2c(-c3cc4ccccc4oc3=O)cs/c2=N\c2ccc(Cl)c(Cl)c2)cc1` belongs 0.78 µM.
Take `COc1ccc(/N=c2\scc(-c3cc4ccccc4oc3=O)n2NC(=O)c2ccc(OC)cc2)cc1`: the IC50 was 3.6 µM.
For the molecule `COc1ccc(/N=c2\scc(-c3cc4ccccc4oc3=O)n2NC(=O)c2ccc(Br)cc2)cc1`, the half-maximal inhibitory concentration (IC50) amounted to 9.45 µM. Against the preceding molecule, the IC50 is about 2.6-fold higher.
For `O=C(Nn1c(-c2cc3ccccc3oc2=O)cs/c1=N\c1ccc(Cl)c(Cl)c1)c1ccccc1O` the value was 0.12 µM; for `COc1ccc(/N=c2\scc(-c3cc4ccccc4oc3=O)n2NC(=O)c2ccc(OC)cc2OC)cc1`, 7.4 µM; for `O=C(Nn1c(-c2cc3ccccc3oc2=O)cs/c1=N\c1cccc(Br)c1)c1ccccc1O`, 4.06 µM.
For `COc1ccc(/N=c2\scc(-c3cc4ccccc4oc3=O)n2NC(=O)c2ccccc2)cc1` the value was 6.5 µM; for `COc1ccc(/N=c2\scc(-c3cc4ccccc4oc3=O)n2NC(=O)c2cc(OC)cc(OC)c2)cc1`, 8.1 µM; for `COc1ccc(/N=c2\scc(-c3cc4ccccc4oc3=O)n2NC(=O)c2ccccc2O)cc1`, 1.1 µM.
For `COc1ccc(/N=c2\scc(-c3cc4ccccc4oc3=O)n2NC(=O)c2ccc(C)cc2C)cc1` the value was 2.9 µM.
